Experimental data: ChEMBL document CHEMBL1149883, “alpha-Glucosidase inhibitory activity of triterpenoids from Cichorium intybus” (J Nat Prod, 2008)
Activity calls are given as the source filed them. No cut-off for these calls is given here.

Target: not listed separately
Test: (§1) Inhibition of Saccharomyces sp. alpha-glucosidase
In short: (§2)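 Read spectrophotometrically at pH 6.9 and 37 °C in 50 mM sodium phosphate buffer with 100 mM NaCl. Substrate was 0.5 mM p-nitrophenyl α-D-glucopyranoside, and enzyme was 250 m units/mL. The rise in absorbance at 400 nm from PNP-G hydrolysis was followed continuously. 1-Deoxynojirimycin (0.425 mM) and acarbose (0.78 mM) served as positive controls. Modified from Oki et al.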
Molecule C=C1[C@H](O)C[C@]2(C)CC[C@]3(C)[C@H](CC[C@@H]4[C@@]5(C)CC[C@H](O)C(C)(C)[C@@H]5CC[C@]43C)[C@H]2[C@H]1C has an IC50 of 51.9 µM. C=C1[C@H](OC(C)=O)C[C@]2(C)CC[C@]3(C)[C@H](CC[C@@H]4[C@@]5(C)CC[C@H](OC(C)=O)C(C)(C)[C@@H]5CC[C@]43C)[C@H]2[C@H]1C showed an IC50 of 10 µM. With COc1cc(C(=O)O)ccc1O [VANILLIC ACID] the IC50 was 69 µM. C[C@H]1C(=O)CC[C@@H]2[C@]1(C)CC[C@H]1[C@@]2(C)CC[C@@]2(C)[C@@H]3CC(C)(C)CC[C@]3(C)CC[C@]12C [FRIEDELINE] gave an IC50 of 321 µM. With OC[C@H]1NC[C@H](O)[C@@H](O)[C@@H]1O [DUVOGLUSTAT] the IC50 was 425 µM.

System: Saccharomyces sp.
Test: as §1
In short: as §2
In the case of C=C1[C@@H]2CC[C@@]3(C)[C@@H](c4ccoc4)OC(=O)C[C@@]13O[C@H]1CC(=O)C(C)(C)[C@H](C(O)C(=O)OC)[C@]12C (stereo not given in full), the Activity is reported as “inactive”. With C=C(C)[C@@H]1CC[C@]2(C=O)CC[C@]3(C)[C@H](CC[C@@H]4[C@@]5(C)CC[C@H](O)C(C)(C)[C@@H]5CC[C@]43C)[C@@H]12 the Activity was “inactive”. In the case of COc1cc(C(=O)O)cc(OC)c1O, the Activity is reported as “inactive”. With C=C(C)[C@@H]1CC[C@]2(C)CC[C@]3(C)[C@H](CC[C@@H]4[C@@]5(C)CC[C@H](O)C(C)(C)[C@@H]5CC[C@]43C)[C@@H]12 the Activity was “inactive”. For C=C(C)[C@@H]1CC[C@]2(C(=O)O)CC[C@]3(C)[C@H](CC[C@@H]4[C@@]5(C)CC[C@H](O)C(C)(C)[C@@H]5CC[C@]43C)[C@@H]12, the Activity was “inactive”. For C=C(C)[C@@H]1CC[C@]2(CO)CC[C@]3(C)[C@H](CC[C@@H]4[C@@]5(C)CC[C@H](O)C(C)(C)[C@@H]5CC[C@]43C)[C@@H]12, the Activity was “inactive”. With CC[C@H](/C=C/[C@@H](C)[C@H]1CC[C@H]2[C@@H]3CC=C4C[C@@H](O)CC[C@]4(C)[C@H]3CC[C@]12C)C(C)C the Activity was “inactive”. In the case of CO[C@H]1O[C@H](CO)[C@H](O)[C@H](O)[C@H]1O, the Activity is reported as “inactive”. In the case of O=c1ccc2cc(O)c(O)cc2o1, the Activity is reported as “inactive”. In the case of CC[C@H](CC[C@@H](C)[C@H]1CC[C@H]2[C@@H]3CC=C4C[C@@H](O)CC[C@]4(C)[C@H]3CC[C@]12C)C(C)C, the Activity is reported as “inactive”.
